The subject of assay [1] is MT4. Kind of assay: Effective concentration against HIV-induced cytopathogenicity in MT-4 cells. Format: functional, cell-based. The note with it: Homo sapiens.
Assay [2] addresses C-X-C chemokine receptor type 4 (Homo sapiens, UniProt P61073). Kind of assay: Inhibition of [125I]SDF-1 binding to C-X-C chemokine receptor type 4 expressed in CHO cells. Format: cell-based.
Assay [3] relates to MT4. The experiment in a line: Cytotoxic concentration against the mock infected MT-4 cells. Format: functional. The settings on record: Homo sapiens. A digest of the protocol: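 MT-4 cells (RPMI 1640, 10% heat-inactivated FCS, penicillin/streptomycin) without virus, 1.5×10^4 cells/well, exposed to graded compound concentrations for 5 days at 37 °C in CO₂; viable cells counted by MTT method; CC₅₀ from loss of viability; mean of at least three independent experiments.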

From ChEMBL document CHEMBL1145173, “Stereoselective synthesis of [L-Arg-L/D-3-(2-naphthyl)alanine]-type (E)-alkene dipeptide isosteres and its application to the synthesis and biological evaluation of pseudopeptide analogues of the CXCR4 antagonist FC131” (J Med Chem, 2005) come the findings set out here.

Where a SMILES comes first, the peptide text is derived from it.

Sequence of C-X-C chemokine receptor type 4 (P61073 whole entry): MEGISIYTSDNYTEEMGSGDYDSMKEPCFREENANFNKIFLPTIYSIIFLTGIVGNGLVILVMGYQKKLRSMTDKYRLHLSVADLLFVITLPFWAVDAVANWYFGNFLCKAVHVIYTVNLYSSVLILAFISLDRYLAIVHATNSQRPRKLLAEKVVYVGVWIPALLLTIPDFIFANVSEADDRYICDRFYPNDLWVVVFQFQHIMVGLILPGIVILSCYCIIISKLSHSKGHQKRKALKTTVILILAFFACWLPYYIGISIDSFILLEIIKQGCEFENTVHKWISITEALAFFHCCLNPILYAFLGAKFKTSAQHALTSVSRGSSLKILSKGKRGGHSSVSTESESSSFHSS

Usually EC50 stands for the concentration giving half of the maximal effect. Lower therefore signals an effect from little substance. What is called IC50 is the concentration that gives 50% inhibition. Higher therefore signals lower potency. The CC50 is the concentration that lowers cell viability or growth by half. In assay [1], `N=C(N)NCCC[C@@H]1NC(=O)[C@@H](Cc2ccc(O)cc2)NC(=O)NC(=O)[C@@H](Cc2ccc3ccccc3c2)/C=C\[C@H](CCCN=C(N)N)NC1=O` came in with an EC50 of 2400 nM. For the same compound, the concentration for half-maximal inhibition (IC50) in assay [2] was over 31000 nM. In addition, the cytotoxic concentration (CC50) in assay [3] is over 100000 nM.

`N=C(N)NCCC[C@@H]1NC(=O)[C@@H](Cc2ccc(O)cc2)NC(=O)NC(=O)[C@H](Cc2ccc3ccccc3c2)NC(=O)[C@H](CCCN=C(N)N)NC1=O` had a concentration for a half-maximal effect (EC50) in assay [1] of 73 nM. Moreover, the half-inhibitory concentration (IC50) in assay [2] was found to be 4.5 nM. For the same compound, the 50% cytotoxic concentration (CC50) in assay [3] is over 100000 nM.

Take `N=C(N)NCCC[C@@H]1NC(=O)[C@@H](Cc2ccc(O)cc2)NC(=O)CNC(=O)[C@H](Cc2ccc3ccccc3c2)/C=C\[C@H](CCCN=C(N)N)NC1=O`: the half-maximal effective concentration (EC50) in assay [1] is 9100 nM. The compound further showed an IC50 in assay [2] of 21000 nM. This compound displayed a half-maximal cytotoxic concentration (CC50) in assay [3] of over 100000 nM.

On to `N=C(N)NCCC[C@@H]1NC(=O)[C@@H](Cc2ccc(O)cc2)NC(=O)CNC[C@H](Cc2ccc3ccccc3c2)NC(=O)[C@H](CCCN=C(N)N)NC1=O`, for which the EC50 in assay [1] amounted to 980 nM. In assay [2], this compound showed an IC50 of 32 nM. The compound also displayed a half-maximal cytotoxic concentration (CC50) in assay [3] of over 100000 nM.

The compound `NC(N)=NCCC[C@@H]1NC(=O)[C@H](CCCN=C(N)N)NC(=O)[C@@H](Cc2ccc(O)cc2)NC(=O)C/C=C/[C@H](Cc2ccc3ccccc3c2)NC1=O` yielded an EC50 in assay [1] of 2400 nM. For the same compound, in assay [2], the IC50 was 180 nM. For the same compound, in assay [3], the CC50 is over 100000 nM.

`NCCCC[C@@H]1NC(=O)[C@H](CCCN=C(N)N)NC(=O)[C@H](Cc2ccc(O)cc2)NC(=O)[C@@H](NC(=O)[C@H](Cc2ccc3ccccc3c2)NC(=O)[C@H](CCCN=C(N)N)NC(=O)[C@@H](N)CCCN=C(N)N)CSSC[C@@H](C(=O)N[C@@H](CCCN=C(N)N)C(=O)O)NC(=O)[C@H](CCCNC(N)=O)NC(=O)[C@H](CCCN=C(N)N)NC(=O)[C@H](Cc2ccc(O)cc2)NC(=O)[C@@H]2CCCN2C(=O)[C@@H](CCCCN)NC1=O` (HELM PEPTIDE1{R.R.[O=C([C@H](Cc1ccc2ccccc2c1)N[*:1])[*:2]].C.Y.R.K.[dK].P.Y.R.[Cit].C.R}$PEPTIDE1,PEPTIDE1,4:R3-13:R3$$$V2.0) [listing 1 of 2 here] came in with an EC50 in assay [1] of 35 nM. Further, the IC50 in assay [2] amounted to 3.9 nM.

`NCCCC[C@@H]1NC(=O)[C@H](CCCN=C(N)N)NC(=O)[C@H](Cc2ccc(O)cc2)NC(=O)[C@@H](NC(=O)[C@H](Cc2ccc3ccccc3c2)NC(=O)[C@H](CCCN=C(N)N)NC(=O)[C@@H](N)CCCN=C(N)N)CSSC[C@@H](C(=O)N[C@@H](CCCN=C(N)N)C(=O)O)NC(=O)[C@H](CCCNC(N)=O)NC(=O)[C@H](CCCN=C(N)N)NC(=O)[C@H](Cc2ccc(O)cc2)NC(=O)[C@@H]2CCCN2C(=O)[C@@H](CCCCN)NC1=O` (HELM PEPTIDE1{R.R.[O=C([C@H](Cc1ccc2ccccc2c1)N[*:1])[*:2]].C.Y.R.K.[dK].P.Y.R.[Cit].C.R}$PEPTIDE1,PEPTIDE1,4:R3-13:R3$$$V2.0) [listing 2 of 2 here] returned a cytotoxic concentration (CC50) in assay [3] of over 10000 nM.

Take `Cc1cn([C@H]2C[C@H](N=[N+]=[N-])[C@@H](CO)O2)c(=O)[nH]c1=O` [ZIDOVUDINE]: the response in assay [1] was half-maximal at 18 nM (EC50). Besides, in assay [3], the CC50 was determined as 57000 nM.

Consider `N=C(N)NCCC[C@@H]1NC(=O)[C@@H](Cc2ccc(O)cc2)NC(=O)CNC(=O)[C@@H](Cc2ccc3ccccc3c2)NC(=O)[C@H](CCCN=C(N)N)NC1=O`, for which, in assay [1], a half-maximal effect (EC50) was put at 1900 nM. The CC50 in assay [3] was over 100000 nM.
